Source: paper PMC6681659 (Bioorganic & medicinal chemistry letters, 2018)
Each block holds one compound with its values, some of them ahead of it.

Columns and labels:
Kif15-N700 [1] = target: T1, Kif15-N700 (Homo sapiens, UniProt Q9NS87); test: MT gliding assay with Kif15-N700; type: biochemical; conditions: for Kif15 MT gliding inhibition (SAR, in words): 750 nM; for effect on Kif15-driven MT gliding at a single concentration: GW108X 10 μM for 1 minute, Kif15-IN-1 1.72 μM; for reversibility of Kif15 inhibition in MT gliding assay: wash out experiment
T1 sequence (Q9NS87 1-700 limits assumed): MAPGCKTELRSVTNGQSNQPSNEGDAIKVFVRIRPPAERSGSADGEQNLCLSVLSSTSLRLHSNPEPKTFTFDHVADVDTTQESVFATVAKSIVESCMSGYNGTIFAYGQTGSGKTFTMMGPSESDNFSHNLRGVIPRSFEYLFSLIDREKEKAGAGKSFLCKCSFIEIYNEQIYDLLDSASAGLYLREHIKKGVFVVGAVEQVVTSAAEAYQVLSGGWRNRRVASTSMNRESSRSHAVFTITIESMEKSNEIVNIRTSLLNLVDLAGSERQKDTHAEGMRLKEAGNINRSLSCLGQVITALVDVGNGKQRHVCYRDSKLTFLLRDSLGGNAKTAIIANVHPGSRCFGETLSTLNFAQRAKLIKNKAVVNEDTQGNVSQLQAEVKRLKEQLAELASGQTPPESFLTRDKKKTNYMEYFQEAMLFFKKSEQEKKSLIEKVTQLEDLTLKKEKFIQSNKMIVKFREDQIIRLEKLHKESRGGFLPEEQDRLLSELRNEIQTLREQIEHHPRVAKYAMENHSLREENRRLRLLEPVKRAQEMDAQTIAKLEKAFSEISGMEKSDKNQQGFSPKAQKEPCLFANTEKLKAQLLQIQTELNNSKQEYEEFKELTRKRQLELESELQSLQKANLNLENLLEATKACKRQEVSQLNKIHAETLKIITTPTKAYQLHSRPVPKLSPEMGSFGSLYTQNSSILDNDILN
How it was run: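 Motility assay in which Kif15-N700 glides fluorescent MTs, scored by gliding velocity. The SAR screen used 750 nM test compound in triplicate (some in duplicate), with n ≥ 30 measurements per replicate. Concentration-response series ran 10 to 0.2 μM (12 concentrations) or 30 to 0.1 μM (5 concentrations). For reversibility, gliding was started in DMSO, then 10 μM compound was added for 1 minute, followed by a double wash-out.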

RPE-1 cells = conditions: cited from earlier work
Kif15-N700 [2] = target: T1, Kif15-N700; test: MT-stimulated ATPase activity of Kif15-N700 at varying ATP or MT concentrations; type: biochemical; conditions: for mode of inhibition with respect to ATP: Lineweaver-Burk analysis
Kif15 = target: T2, Kif15 (Homo sapiens, UniProt Q9NS87); test: Kif15 localization and protein level in RPE-1 cells; type: cell-based; conditions: 25 μM
T2 sequence (Q9NS87 1-1388): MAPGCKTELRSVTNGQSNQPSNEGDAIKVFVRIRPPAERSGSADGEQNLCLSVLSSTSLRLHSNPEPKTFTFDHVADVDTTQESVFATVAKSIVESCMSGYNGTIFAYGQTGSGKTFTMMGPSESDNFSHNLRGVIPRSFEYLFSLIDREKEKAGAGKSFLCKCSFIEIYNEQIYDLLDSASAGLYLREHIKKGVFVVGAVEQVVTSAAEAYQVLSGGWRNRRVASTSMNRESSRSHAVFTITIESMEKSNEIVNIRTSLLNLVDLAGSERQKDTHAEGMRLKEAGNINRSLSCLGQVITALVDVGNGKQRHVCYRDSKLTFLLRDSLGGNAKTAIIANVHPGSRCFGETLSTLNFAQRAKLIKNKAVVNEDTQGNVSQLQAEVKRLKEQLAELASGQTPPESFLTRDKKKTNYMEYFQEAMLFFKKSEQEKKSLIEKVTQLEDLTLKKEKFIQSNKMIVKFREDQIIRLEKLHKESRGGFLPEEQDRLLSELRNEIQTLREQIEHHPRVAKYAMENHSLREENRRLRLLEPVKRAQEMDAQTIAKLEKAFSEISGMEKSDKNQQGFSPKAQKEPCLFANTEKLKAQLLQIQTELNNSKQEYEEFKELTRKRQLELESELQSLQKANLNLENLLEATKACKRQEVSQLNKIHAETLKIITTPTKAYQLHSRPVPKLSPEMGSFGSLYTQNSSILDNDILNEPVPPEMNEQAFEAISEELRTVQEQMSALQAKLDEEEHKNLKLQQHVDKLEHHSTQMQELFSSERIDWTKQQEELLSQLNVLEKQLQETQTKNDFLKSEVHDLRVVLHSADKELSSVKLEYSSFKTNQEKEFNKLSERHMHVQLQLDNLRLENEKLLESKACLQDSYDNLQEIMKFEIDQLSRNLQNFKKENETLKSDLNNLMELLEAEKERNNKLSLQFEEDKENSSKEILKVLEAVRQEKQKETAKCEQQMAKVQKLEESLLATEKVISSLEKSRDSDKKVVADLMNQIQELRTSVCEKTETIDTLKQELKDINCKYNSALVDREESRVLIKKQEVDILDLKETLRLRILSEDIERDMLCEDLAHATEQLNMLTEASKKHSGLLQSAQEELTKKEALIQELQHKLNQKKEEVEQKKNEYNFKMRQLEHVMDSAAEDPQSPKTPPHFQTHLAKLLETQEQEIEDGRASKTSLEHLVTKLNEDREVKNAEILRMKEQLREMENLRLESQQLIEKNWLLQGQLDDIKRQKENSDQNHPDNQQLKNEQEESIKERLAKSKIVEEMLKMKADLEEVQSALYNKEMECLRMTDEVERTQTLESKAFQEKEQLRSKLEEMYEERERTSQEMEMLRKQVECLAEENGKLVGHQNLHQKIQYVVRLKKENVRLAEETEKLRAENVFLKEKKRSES
How it was run: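 TP53−/− RPE-1 cells were exposed to the test compound at 25 μM or to DMSO for 24 h, then immunostained for Kif15, tubulin and DNA. Imaging used max-intensity z-projections or single optical sections. Spindle-bound Kif15 was quantified on metaphase MTs as the ratio of Kif15 to tubulin fluorescence intensity. 25–30 cells were analysed, pooled from triplicate experiments.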

TP53−/− RPE-1 cells = test: Spindle morphology; type: cell-based; conditions: 25 μM
How it was run: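 TP53−/− RPE-1 cells were exposed to 25 μM test compound or DMSO for 24 h and stained for tubulin, Kif15 and DNA. Pre-anaphase microtubule arrays were scored for bipolarity, in triplicate with at least 100 cells per replicate; spindle lengths were compared with DMSO-treated cells.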

KIRC-1 cells = test: Spindle monopolarity in K5I-resistant KIRC-1 cells; type: cell-based
[3] = ATP varied, high MT concentration

Compound: O=C1Nc2ccc(C(=O)c3ccco3)cc2/C1=C/c1cc(Cl)c(O)c(Br)c1 [Compound 7]
Kif15 MT gliding inhibition (SAR, in words) (Kif15-N700 [1]): intermediary inhibition

Compound: BRD9876
effect on spindle integrity (RPE-1 cells): does not cause spindle collapse

Compound: O=C1Nc2ccc(C(=O)c3ccco3)cc2/C1=C/c1cc(I)c(O)c(I)c1 [Compound 5]
Kif15 MT gliding inhibition (SAR, in words) (Kif15-N700 [1]): not as well tolerated

Compound: O=C1Nc2ccc(C(=O)c3ccco3)cc2/C1=C/c1cc(F)c(O)c(Br)c1 [Compound 6]
Kif15 MT gliding inhibition (SAR, in words) (Kif15-N700 [1]): intermediary inhibition

Compound: O=C1Nc2ccc(C(=O)c3ccco3)cc2/C1=C/c1cc(Br)cc(Br)c1 [Compound 8]
Kif15 MT gliding inhibition (SAR, in words) (Kif15-N700 [1]): abolished activity

Second part, led by results:

change in KM^ATP (Kif15-N700 [2]; [3]): increase
mode of inhibition with respect to ATP (Kif15-N700 [2]): competes with ATP binding
effect on Kif15-driven MT gliding at a single concentration (Kif15-N700 [1]): abolishes Kif15-driven MT gliding
reversibility of Kif15 inhibition in MT gliding assay (Kif15-N700 [1]): reversible
effect on spindle-bound levels of Kif15 (Kif15): did not reduce
Compound: CCOC(=O)c1sc(NC(=O)[C@H](C(C)C)n2c(=O)[nH]c3ccccc3c2=O)nc1C [Kif15-IN-1, reference compound]

Kif15 MT gliding inhibition (SAR, in words) (Kif15-N700 [1]): reduced in activity
Compound: Cc1cc(/C=C2\C(=O)Nc3ccc(C(=O)c4ccco4)cc32)cc(C)c1O [Compound 9]

Kif15 MT gliding inhibition (SAR, in words) (Kif15-N700 [1]): abolished activity
Compound: COc1c(Br)cc(/C=C2\C(=O)Nc3ccc(C(=O)c4ccco4)cc32)cc1Br [Compound 10]

change in KM^ATP (Kif15-N700 [2]; [3]): no change
change in Vmax (Kif15-N700 [2]; [3]): decrease
mode of inhibition with respect to ATP (Kif15-N700 [2]): not competing with ATP binding
change in KM^MT (Kif15-N700 [2]; MT varied, saturating ATP): increase
effect on Kif15-driven MT gliding at a single concentration (Kif15-N700 [1]): eliminate MT gliding
reversibility of Kif15 inhibition in MT gliding assay (Kif15-N700 [1]): reversible
Compound: O=C1Nc2ccc(C(=O)c3ccco3)cc2/C1=C/c1cc(Cl)c(O)c(Cl)c1 [GW108X]
spindle length (effect in words) (TP53−/− RPE-1 cells): unaffected
dose dependence of block of spindle assembly (KIRC-1 cells): dose-dependent
